Legend:
[1] = biological target: T1, A disintegrin and metalloproteinase with thrombospondin motifs 5 (Homo sapiens) (UniProt Q9UNA0); assay: Inhibition of ADAMTS5 at 20 uM by FRET assay
T1 sequence (whole entry): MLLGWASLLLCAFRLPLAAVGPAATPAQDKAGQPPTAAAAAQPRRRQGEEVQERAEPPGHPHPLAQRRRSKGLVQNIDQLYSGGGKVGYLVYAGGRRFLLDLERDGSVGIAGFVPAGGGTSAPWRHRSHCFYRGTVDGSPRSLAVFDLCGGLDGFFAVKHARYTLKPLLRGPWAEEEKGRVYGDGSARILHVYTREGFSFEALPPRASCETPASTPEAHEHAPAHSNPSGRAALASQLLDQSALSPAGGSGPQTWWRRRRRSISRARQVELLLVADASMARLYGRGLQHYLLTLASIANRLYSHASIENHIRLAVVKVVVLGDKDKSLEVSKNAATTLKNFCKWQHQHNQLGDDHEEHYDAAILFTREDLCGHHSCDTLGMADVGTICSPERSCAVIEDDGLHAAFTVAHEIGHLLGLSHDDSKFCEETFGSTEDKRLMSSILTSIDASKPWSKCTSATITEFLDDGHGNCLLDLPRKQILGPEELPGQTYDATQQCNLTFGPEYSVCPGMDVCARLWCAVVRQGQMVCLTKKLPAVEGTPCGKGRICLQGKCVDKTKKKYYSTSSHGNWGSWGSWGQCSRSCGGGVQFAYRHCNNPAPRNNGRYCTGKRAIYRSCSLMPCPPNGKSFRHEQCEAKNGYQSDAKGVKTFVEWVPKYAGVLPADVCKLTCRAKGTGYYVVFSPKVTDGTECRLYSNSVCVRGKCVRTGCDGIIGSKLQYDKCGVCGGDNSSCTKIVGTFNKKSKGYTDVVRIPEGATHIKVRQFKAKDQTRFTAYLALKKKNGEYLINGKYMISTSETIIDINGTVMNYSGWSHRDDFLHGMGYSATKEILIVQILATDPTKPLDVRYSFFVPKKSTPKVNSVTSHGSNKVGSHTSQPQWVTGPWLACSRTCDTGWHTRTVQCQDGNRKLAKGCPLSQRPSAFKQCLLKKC
Outline: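 Percent inhibition of aggrecanase-2 (ADAMTS-5) measured at a single 20 µM compound level. Reported values are means of two experiments, with standard deviations of ±10%.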

[2] = biological target: T2, A disintegrin and metalloproteinase with thrombospondin motifs 5 (Homo sapiens, UniProt Q9UNA0); assay: Inhibition of ADAMTS5 by FRET assay
T2 sequence (Q9UNA0 whole entry): T1 sequence (whole entry)
Outline: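 Aggrecanase-2 (ADAMTS-5) inhibition reported as IC50 in µM. Values are means of two independent experiments, with standard deviations of ±10%.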

[3] = biological target: T3, A disintegrin and metalloproteinase with thrombospondin motifs 4 (Homo sapiens, UniProt O75173); assay: Inhibition of ADAMTS4 by FRET assay
T3 sequence (O75173 whole entry): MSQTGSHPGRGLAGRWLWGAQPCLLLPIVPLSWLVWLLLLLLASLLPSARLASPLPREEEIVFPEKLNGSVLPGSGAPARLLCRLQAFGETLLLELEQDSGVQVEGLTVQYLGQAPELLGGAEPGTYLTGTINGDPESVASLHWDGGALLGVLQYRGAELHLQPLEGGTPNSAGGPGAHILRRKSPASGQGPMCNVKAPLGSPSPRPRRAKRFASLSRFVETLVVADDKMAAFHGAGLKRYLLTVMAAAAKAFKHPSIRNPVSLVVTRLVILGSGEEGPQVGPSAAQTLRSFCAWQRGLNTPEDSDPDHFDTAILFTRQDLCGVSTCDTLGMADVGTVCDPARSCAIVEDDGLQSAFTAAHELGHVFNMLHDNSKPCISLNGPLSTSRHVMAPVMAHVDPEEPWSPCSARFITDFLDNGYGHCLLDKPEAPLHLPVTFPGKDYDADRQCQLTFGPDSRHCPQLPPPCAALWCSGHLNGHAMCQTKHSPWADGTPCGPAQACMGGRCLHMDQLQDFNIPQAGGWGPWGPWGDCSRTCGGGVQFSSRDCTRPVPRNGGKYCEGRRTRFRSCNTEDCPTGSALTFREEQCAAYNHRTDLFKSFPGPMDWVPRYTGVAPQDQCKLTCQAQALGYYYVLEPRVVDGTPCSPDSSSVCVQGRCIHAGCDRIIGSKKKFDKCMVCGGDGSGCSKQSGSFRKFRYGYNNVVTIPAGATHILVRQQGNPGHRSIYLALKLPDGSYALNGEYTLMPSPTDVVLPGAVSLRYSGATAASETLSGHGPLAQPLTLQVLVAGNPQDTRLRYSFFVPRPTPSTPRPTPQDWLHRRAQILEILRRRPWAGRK

Row | SMILES | inhibition [1] | IC50 [2] | other results
1 | Cn1nc(-c2ccccc2)c(/C=C2\SC(=S)NC2=O)c1SCc1ccco1 |  | 14.1 µM | 
2 | O=C1NC(=S)S/C1=C\c1c(C(F)(F)F)nn(-c2ccccc2)c1OCCc1ccc(F)cc1 |  | 7.1 µM | 
3 | CN1CCN(c2c(/C=C3\SC(=S)NC3=O)c(C(F)(F)F)nn2-c2ccccc2)CC1 | 45% |  | 
4 | O=C1NC(=S)S/C1=C\c1c(C(F)(F)F)nn(-c2ccccc2)c1OCCc1cccs1 |  | 9.1 µM | 
5 | O=C1NC(=S)S/C1=C\c1c(C(F)(F)F)nn(-c2ccccc2)c1N1CCN(c2ccc(Cl)cc2)CC1 |  | 2.1 µM | 
6 | O=C1NC(=S)SC1Cc1c(C(F)(F)F)nn(-c2ccccc2)c1SCc1ccco1 (stereo unspecified) | 42% |  | 
7 | CN1CCN(c2c(CC3SC(=S)NC3=O)c(C(F)(F)F)nn2-c2ccccc2)CC1 (stereo unspecified) | < 40% |  | 
8 | O=C1NC(=S)SC1Cc1c(C(F)(F)F)nn(-c2ccccc2)c1SCc1ccc(Cl)cc1 (stereo unspecified) |  | 5.8 µM | 
9 | O=C1NC(=S)S/C1=C\c1c(C(F)(F)F)nn(C2CCCCC2)c1N1CCN(c2ncccn2)CC1 |  | 11.7 µM | 
10 | COc1ccc(CCOc2c(/C=C3\SC(=S)NC3=O)c(C(F)(F)F)nn2-c2ccccc2)cc1 | 31% |  | 
11 | O=C1NC(=S)S/C1=C\c1c(C(F)(F)F)nn(-c2ccccc2)c1SCc1ccco1 | 42% |  | 
12 | O=C1NC(=S)S/C1=C\c1c(-c2ccccc2)nn(C2CCCCC2)c1SCc1ccco1 |  | 4.6 µM | 
13 | O=C1NC(=S)S/C1=C\c1c(-c2ccccc2)nn(-c2ccccc2)c1SCc1ccco1 |  | 6.7 µM | 
14 | O=C1NC(=S)S/C1=C\c1c(C(F)(F)F)nn(-c2ccccc2)c1SCc1ccccc1 |  | 16.9 µM | 
15 | O=C1NC(=S)S/C1=C\c1c(-c2ccccc2)nn(-c2ccccc2)c1SCc1cccs1 |  | 3.7 µM | 
16 | O=C1NC(=S)S/C1=C\c1c(-c2ccccc2)nn(C2CCCCC2)c1N1CCN(c2ncccn2)CC1 |  | 8 µM | 
17 | CN1CCN(c2c(/C=C3\SC(=S)NC3=O)c(-c3ccccc3)nn2-c2ccccc2)CC1 |  | 4.6 µM | 

More lines, main results first:

Row | inhibition [1] | IC50 [2] | SMILES | other results
18 | 44% |  | Cn1nc(C(F)(F)F)c(/C=C2\SC(=S)NC2=O)c1SCc1ccccc1 | 
19 | 53% |  | COc1ccc(CSc2c(/C=C3\SC(=S)NC3=O)c(C(F)(F)F)nn2C)cc1 | 
20 | 47% |  | Cn1nc(C(F)(F)F)c(/C=C2\SC(=S)NC2=O)c1Sc1ccc(Cl)cc1 | 
21 |  | 8.3 µM | Cc1ccc(Sc2c(/C=C3\SC(=S)NC3=O)c(-c3ccccc3)nn2C)cc1 | 
22 |  | 4.2 µM | O=C1NC(=S)S/C1=C\c1c(C(F)(F)F)nn(C2CCCCC2)c1SCc1ccc(Cl)cc1 | 
23 |  | 9 µM | Cn1nc(C(F)(F)F)c(/C=C2\SC(=S)NC2=O)c1N1CCN(c2ccc(Cl)cc2)CC1 | 
24 |  | 2.2 µM | Cn1nc(C(F)(F)F)c(/C=C2\SC(=S)NC2=O)c1SCc1ccc(C(C)(C)C)cc1 | IC50 [3]: 7.5 µM
25 |  | 2.5 µM | O=C1NC(=S)S/C1=C\c1c(C(F)(F)F)nn(-c2ccccc2)c1SCc1ccc(Cl)cc1 | 
26 |  | 1.1 µM | Cn1nc(C(F)(F)F)c(/C=C2\SC(=S)NC2=O)c1SCc1ccc(Cl)cc1 | 
27 | 40% |  | Cn1nc(C(F)(F)F)c(/C=C2\SC(=S)NC2=O)c1SCc1cccs1 | 
28 |  | 4.2 µM | O=C1NC(=S)S/C1=C\c1c(C(F)(F)F)nn(-c2ccccc2)c1OCCc1ccc(Cl)cc1 | 
29 |  | 23.2 µM | Cn1nc(C(F)(F)F)c(/C=C2\SC(=S)NC2=O)c1SCc1ccccc1Cl | 
30 | 28% |  | Cn1nc(C(F)(F)F)c(/C=C2\SC(=S)NC2=O)c1Sc1ccccc1 | 
